Laboratory results reported in ChEMBL document CHEMBL1124801, “Novel 3-hydroxy-2(1H)-pyridinones. Synthesis, iron(III)-chelating properties, and biological activity” (J Med Chem, 1990).

What was measured:
Assay type in all cases: physicochemical
[1] = Distribution coefficient was measured at an aqueous phase buffered at pH 7.4 and octanol; conditions: octanol/water
In short: (§1)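 Spectrophotometric partition: ligands at about 0.1 mM in 20 mM Tris-HCl pH 7.4 shaken overnight with octan-1-ol at 25 °C. Octanol volume chosen to lower aqueous absorbance by 30–70%; three preparations used. Aqueous spectra read at 250–350 nm for free ligands and 350–600 for iron(III) complexes, the complexes formed with over 10-fold ligand excess over iron(III).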

[2] = Distribution coefficient and iron(III) complex was measured at an aqueous phase buffered at pH 7.4 and octanol; conditions: octanol/water; in short: as §1
[3] = pKa values were measured by spectrophotometric method
[4] = pKa values was measured by spectrophotometric method

SMILES	Distribution coefficient [1]	Distribution coefficient [2]	pKa [3]	pKa [4]
CC(C)NC(=O)Cn1cccc(O)c1=O	0.46	0.11	–	–
CC(C)n1cccc(O)c1=O	6.17	234	–	–
CNC(=O)Cn1cccc(O)c1=O	0.07	0.001	–	–
CC(=O)N(O)CCCCCNC(=O)CCC(=O)N(O)CCCCCNC(=O)CCC(=O)N(O)CCCCCN [DEFEROXAMINE]	0.07	0.03	–	–
CCCNC(=O)Cn1cccc(O)c1=O	0.57	0.35	–	8.75
CCCCNC(=O)Cn1cccc(O)c1=O	2.12	3.74	–	–
CCNC(=O)Cn1cccc(O)c1=O	0.18	0.035	–	–
O=C(Cn1cccc(O)c1=O)NCCN(CCNC(=O)Cn1cccc(O)c1=O)CCNC(=O)Cn1cccc(O)c1=O	0.025	0.008	–	8.7

The next lines start with the values.

Distribution coefficient [1]	Distribution coefficient [2]	pKa [3]	pKa [4]	SMILES
1.57	1.67	8.99	–	CCn1cccc(O)c1=O
4.92	24.6	–	–	CCCn1cccc(O)c1=O
0.6	0.12	–	–	Cn1cccc(O)c1=O
16	> 1000	–	–	CCCCn1cccc(O)c1=O
